Five compounds from ChEMBL document CHEMBL1128174, “Enhanced D1 affinity in a series of piperazine ring substituted 1-piperazino-3-arylindans with potential atypical antipsychotic activity” (J Med Chem, 1995) can be followed below.

Assay [1] addresses T1, D(1A) dopamine receptor (Rattus norvegicus, UniProt P18901). Kind of assay: The compound was tested for the binding affinity against Dopamine receptor D1 activity is expressed as IC50 values. The essentials: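 [3H]SCH 23390 displaced from rat striatal membrane preparations; IC50 read from log-concentration–effect curves, two complete curves of five test concentrations run in triplicate over three decades.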

Another assay addresses D(2) dopamine receptor (Rattus norvegicus, UniProt P61169). The assay is described as follows: Binding affinity against dopamine receptor D2.
Another assay is filed under the species Mus musculus. The assay is described as follows: Antagonism of methyl phenidate-induced gnawing behavior in mice. The class given is functional. The essentials: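 Test compound given ip (or sc) 2 h before methyl phenidate (60 mg/kg); mice housed in pairs on corrugated cardboard in gnawing cages, 5–9 pairs per dose.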
The species named for assay [2] is Rattus norvegicus. The assay is described as follows: Cataleptogenic effect in rats. The class given is functional. A digest of the protocol: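 Rats scored on a vertical wire grid hourly 1–6 h after dosing; catalepsy counted when immobility lasted at least 15 s.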
The target in assay [3] is T1, D(1A) dopamine receptor. Kind of assay: Binding affinity for dopamine receptor D1, activity is expressed as IC50 values.
The species named for assay [4] is Rattus norvegicus. Kind of assay: In vitro inhibition of [3H]dopamine uptake in rat corpus striatum homogenates. It counts as functional.
The species named for assay [5] is Rattus norvegicus. The assay is described as follows: In vitro inhibition of [3H]5-HT uptake in rat brain (minus pons, medulla oblongata and cerebellum) homogenates. The class given is functional.
The target in assay [6] is T2, Adrenergic receptor alpha-1 (Rattus norvegicus, UniProt P15823+P23944+P43140).
T2 sequence (P15823 whole entry): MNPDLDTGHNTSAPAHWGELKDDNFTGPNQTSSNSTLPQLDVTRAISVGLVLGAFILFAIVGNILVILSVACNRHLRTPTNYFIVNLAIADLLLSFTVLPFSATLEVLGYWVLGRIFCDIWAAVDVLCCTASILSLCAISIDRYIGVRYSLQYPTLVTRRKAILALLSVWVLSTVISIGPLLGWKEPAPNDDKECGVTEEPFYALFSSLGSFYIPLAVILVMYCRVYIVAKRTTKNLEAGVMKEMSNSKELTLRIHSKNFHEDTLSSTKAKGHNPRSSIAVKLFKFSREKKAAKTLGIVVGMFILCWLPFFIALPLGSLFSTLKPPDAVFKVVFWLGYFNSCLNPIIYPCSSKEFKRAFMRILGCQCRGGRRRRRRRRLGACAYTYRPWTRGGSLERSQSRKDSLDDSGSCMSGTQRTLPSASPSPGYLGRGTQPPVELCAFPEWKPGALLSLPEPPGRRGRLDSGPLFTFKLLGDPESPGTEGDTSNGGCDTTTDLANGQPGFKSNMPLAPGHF
T2 sequence (P23944 whole entry): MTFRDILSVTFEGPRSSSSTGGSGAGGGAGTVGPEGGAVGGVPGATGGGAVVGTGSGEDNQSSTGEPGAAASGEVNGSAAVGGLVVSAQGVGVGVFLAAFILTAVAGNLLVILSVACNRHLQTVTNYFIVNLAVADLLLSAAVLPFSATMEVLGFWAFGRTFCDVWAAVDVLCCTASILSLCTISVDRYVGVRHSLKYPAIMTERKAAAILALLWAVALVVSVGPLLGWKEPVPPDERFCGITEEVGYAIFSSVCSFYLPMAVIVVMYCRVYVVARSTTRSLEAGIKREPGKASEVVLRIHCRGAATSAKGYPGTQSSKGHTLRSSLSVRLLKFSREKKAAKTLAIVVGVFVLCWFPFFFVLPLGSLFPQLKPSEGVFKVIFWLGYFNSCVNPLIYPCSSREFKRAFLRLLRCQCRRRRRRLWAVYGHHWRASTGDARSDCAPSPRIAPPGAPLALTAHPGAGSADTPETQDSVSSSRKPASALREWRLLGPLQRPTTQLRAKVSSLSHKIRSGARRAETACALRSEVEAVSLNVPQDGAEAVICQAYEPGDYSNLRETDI
T2 sequence (P43140 whole entry): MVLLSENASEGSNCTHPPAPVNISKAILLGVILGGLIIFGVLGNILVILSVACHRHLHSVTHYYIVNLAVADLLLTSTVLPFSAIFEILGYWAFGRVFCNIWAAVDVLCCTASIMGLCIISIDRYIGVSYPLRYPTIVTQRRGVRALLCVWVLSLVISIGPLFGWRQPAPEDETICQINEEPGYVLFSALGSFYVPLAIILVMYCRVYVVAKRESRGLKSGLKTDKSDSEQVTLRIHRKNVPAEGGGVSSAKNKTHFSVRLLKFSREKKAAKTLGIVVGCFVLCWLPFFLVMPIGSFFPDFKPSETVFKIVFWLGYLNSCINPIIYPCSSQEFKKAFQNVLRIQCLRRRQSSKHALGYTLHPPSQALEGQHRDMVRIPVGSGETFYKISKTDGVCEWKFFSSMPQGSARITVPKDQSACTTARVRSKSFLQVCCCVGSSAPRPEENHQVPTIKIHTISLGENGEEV
Kind of assay: Binding affinity against Alpha-1 adrenergic receptor, activity is expressed as IC50 values. It counts as protein assay.

Assay [7] is filed under the species Rattus norvegicus. The assay is described as follows: In vitro inhibition of [3H]NE uptake in rat occipital lobe (plus temporal cortex) homogenates. It counts as functional.
Assay [8] addresses 5-hydroxytryptamine receptor 2A (Rattus norvegicus, UniProt P14842). Kind of assay: Binding affinity for 5-hydroxytryptamine 2A receptor, activity is expressed as IC50 values.

SMILES strings stand for the structures.

T1 sequence (P18901 whole entry): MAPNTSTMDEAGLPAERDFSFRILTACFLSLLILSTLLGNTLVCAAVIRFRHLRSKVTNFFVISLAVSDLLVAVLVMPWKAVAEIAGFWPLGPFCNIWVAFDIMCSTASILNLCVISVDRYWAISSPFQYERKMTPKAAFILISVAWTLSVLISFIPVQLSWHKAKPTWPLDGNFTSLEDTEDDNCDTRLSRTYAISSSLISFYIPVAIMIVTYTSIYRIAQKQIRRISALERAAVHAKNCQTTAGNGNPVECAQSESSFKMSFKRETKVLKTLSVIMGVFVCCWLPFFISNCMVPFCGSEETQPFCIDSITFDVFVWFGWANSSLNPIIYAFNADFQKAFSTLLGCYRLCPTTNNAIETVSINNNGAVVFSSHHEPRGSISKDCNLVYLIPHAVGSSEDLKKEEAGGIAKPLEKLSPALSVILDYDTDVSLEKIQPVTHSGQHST
Sequence of D(2) dopamine receptor (P61169 whole entry): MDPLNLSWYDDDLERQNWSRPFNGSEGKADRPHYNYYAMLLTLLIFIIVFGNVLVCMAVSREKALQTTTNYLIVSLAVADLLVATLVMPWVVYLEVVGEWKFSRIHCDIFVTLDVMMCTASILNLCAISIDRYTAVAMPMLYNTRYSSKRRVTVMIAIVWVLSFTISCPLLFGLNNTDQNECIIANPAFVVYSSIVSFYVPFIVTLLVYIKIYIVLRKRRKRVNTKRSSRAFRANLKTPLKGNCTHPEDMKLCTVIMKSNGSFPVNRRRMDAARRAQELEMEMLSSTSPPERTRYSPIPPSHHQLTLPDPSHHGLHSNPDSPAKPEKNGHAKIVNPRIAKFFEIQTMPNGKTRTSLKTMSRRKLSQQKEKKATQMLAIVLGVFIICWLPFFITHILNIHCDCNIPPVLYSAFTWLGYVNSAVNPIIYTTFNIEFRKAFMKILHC
Sequence of 5-hydroxytryptamine receptor 2A (P14842 whole entry): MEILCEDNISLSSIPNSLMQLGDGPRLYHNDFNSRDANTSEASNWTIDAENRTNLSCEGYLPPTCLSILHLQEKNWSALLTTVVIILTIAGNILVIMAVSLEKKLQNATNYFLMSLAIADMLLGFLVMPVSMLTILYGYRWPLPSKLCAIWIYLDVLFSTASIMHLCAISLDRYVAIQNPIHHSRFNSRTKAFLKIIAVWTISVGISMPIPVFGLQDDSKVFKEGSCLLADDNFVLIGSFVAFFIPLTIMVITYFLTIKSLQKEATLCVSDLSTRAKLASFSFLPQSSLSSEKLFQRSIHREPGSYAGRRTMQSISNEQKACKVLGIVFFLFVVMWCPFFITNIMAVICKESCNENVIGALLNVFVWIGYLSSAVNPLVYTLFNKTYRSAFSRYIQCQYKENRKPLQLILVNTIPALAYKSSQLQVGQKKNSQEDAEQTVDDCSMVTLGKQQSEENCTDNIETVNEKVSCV

Consider `CN1CCN(C2CC(c3ccccc3)c3ccccc32)CC1` (centres undefined), for which the IC50 at D(1A) dopamine receptor [1] is 0.48 µM; at D(2) dopamine receptor it was 0.69 µM.

Compound `OCCN1CCN(C2CC(c3ccc(F)cc3)c3c(Cl)cccc32)CC1` (centres undefined) showed an IC50 at D(1A) dopamine receptor [1] of 2 µM.

Take `OCCN1CCN(C2CC(c3ccc(F)cc3)c3ccc(Cl)cc32)CC1` (centres undefined): on D(1A) dopamine receptor [1], the IC50 is 0.0083 µM.

In the case of `CC1(C)CN(C2CC(c3ccc(F)cc3)c3ccc(Cl)cc32)CCN1` (stereo in doubt; (-)-41), the figures for the ED50 in the assay listed under Mus musculus and in the assay filed under Rattus norvegicus [2] were 5.6 µM/kg and greater than 84 µM/kg, respectively. Also, the IC50 on D(1A) dopamine receptor [3] worked out at 0.0011 µM; in the assay listed under Rattus norvegicus [4] it was 0.4 µM; at D(2) dopamine receptor it was 0.009 µM; in the assay listed under Rattus norvegicus [5], 1.8 µM; in [6] it was 0.012 µM; in the assay listed under Rattus norvegicus [7], 2.2 µM. Moreover, in [8], the IC50 is 0.0037 µM.

For `OCCN1CCN(C2CC(c3ccc(F)cc3)c3cc(Cl)ccc32)CC1` (centres undefined), on D(1A) dopamine receptor [1], the half-inhibitory concentration (IC50) is 1.8 µM.

What is called IC50 is the concentration that inhibits the measured activity by half.
